# In the library only some 2.3% were active in any assay of this set; here they are far more common.
# TRPC6 inhibitor – mouse TRPC6 channel inhibition; Q61143; HEK293-TRPC6, membrane potential dye, ACh-evoked depolarization; hits give low values; B-score at 10 µM; 1.1% of 310,000 active; AID 2553;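 active = B-score under library mean minus 3 SD, initial fluorescence not abnormally high, positive integrated signal ratio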;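 note: B-score derived from integrated fluorescence ratio over the kinetic read; more negative B-score means stronger inhibition of depolarization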
# Target sequence (Q61143 whole entry, looked up): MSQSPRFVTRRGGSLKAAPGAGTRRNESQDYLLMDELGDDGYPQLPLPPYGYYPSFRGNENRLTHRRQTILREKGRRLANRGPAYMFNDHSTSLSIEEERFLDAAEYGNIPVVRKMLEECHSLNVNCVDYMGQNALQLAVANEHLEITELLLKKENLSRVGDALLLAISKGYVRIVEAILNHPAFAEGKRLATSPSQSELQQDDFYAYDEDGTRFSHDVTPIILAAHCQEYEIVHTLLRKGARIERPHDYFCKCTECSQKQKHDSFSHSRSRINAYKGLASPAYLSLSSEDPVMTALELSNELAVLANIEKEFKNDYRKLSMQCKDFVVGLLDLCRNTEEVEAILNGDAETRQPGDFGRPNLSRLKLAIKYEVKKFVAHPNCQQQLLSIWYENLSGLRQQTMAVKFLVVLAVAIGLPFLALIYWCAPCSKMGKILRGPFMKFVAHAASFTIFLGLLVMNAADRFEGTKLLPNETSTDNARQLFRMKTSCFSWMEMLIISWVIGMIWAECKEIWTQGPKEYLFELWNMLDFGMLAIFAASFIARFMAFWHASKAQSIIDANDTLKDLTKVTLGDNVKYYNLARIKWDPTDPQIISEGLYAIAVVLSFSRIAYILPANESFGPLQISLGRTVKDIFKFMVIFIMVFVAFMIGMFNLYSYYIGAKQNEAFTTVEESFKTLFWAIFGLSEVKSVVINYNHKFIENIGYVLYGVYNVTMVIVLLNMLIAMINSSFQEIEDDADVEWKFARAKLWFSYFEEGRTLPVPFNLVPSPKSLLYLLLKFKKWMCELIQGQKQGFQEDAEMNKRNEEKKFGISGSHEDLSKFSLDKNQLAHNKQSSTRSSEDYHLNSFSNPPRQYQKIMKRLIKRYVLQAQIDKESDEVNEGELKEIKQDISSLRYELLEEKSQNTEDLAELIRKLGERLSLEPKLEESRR
# TRPC4 agonist – activators of mouse TRPC4 channel | AID 2237 | HEK293 TRPC4beta/mu-opioid, Fluo4 calcium fluorescence; hits give high values | Q9QUQ5 | B-score at 10 µM | 0.49% of 310,000 active;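 active = B-score above 5 SD of library B-scores, and initial fluorescence ratio not above library mean plus 5 SD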;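 note: positive B-score marks a calcium rise read as TRPC4 activation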
#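 Assay system: HEK293 stable line with TRPC4beta plus mu-opioid receptor. Times: dye 45 min RT, read 110 s. Measured by: kinetic Fluo4 calcium fluorescence. Measure: B score of integrated ratio. Controls: assay buffer as low control, maximal DAMGO as high control.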
# TRPC4 inh – TRPC4 (mouse) channel inhibition; Q9QUQ5; HEK293 TRPC4beta/mu-opioid, DAMGO-evoked Fluo4 calcium flux; hits give low values; B-score at 10 µM; 0.39% of 300,000 active; AID 2247;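 active = B-score over 3 SD under the library average, no early fluorescence shift, positive overall ratio signal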
#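 System: stable TRPC4beta/mu-opioid receptor HEK293 cells; Dosing: single-point compound dosing; Measured by: Fluo4 Ca2+ flux fluorescence; Read-out basis: per-well B score of integrated baseline-normalized Fluo4 ratio.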
# TRPC6 activator – activators of mouse TRPC6 channel | Q61143 | HEK293-TRPC6 membrane potential dye fluorescence; hits give high values | B-score at 10 µM | 0.13% of 310,000 active | AID 2550;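 active = B-score of the integrated fluorescence ratio above library mean plus 3 SD, and starting fluorescence ratio within library mean plus 5 SD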;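 note: higher score means more depolarization so channel activation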
# TRPC4 potent – allosteric potentiators of mouse TRPC4 channel; Q9QUQ5; B-score at 10 µM; 0.42% of 310,000 active; HEK293 TRPC4beta/mu-opioid, DAMGO EC20, Fluo-4 Ca2+ flux; hits give high values;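 active = B-score of calcium response area above 5 SD of library B-scores, with initial fluorescence ratio within 5 SD of library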;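 note: B-score of integrated fluorescence ratio over time as area under calcium response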
# TRPC4 spec 2 – second selectivity test of TRPC6 inhibitors: effect on mouse TRPC4 | HEK293 TRPC4/MOR, membrane potential dye fluorescence; channel activated by saturating DAMGO dose | inhibition, % at 10 µM | 42% of 920 active | AID 2776 | shares compounds with TRPC6 inhibitor;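 active = compounds whose fluorescence signal differed from control wells by over 3 SD, either direction, in both duplicate plates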
# TRPC4 spec – selectivity of TRPC6 inhibitors: effect on mouse TRPC4; shares compounds with TRPC6 inhibitor; HEK293 TRPC4/mu-opioid, membrane potential fluorescence; 61% of 920 active; activity change, negative = inhibition, % at 10 µM;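 active = rise or fall in signal beyond 3 SD of buffer-only wells in both replicate plates, either sign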;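 note: integrated kinetic ratio of fluorescence range over baseline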
# HEK293 MPD ctr 2-1 – second counter-screen for TRPC6 inhibitors: parental HEK293 cells; signal change vs control, % at 10 µM; parental HEK293 membrane potential dye fluorescence; maximal acetylcholine challenge after compound addition; shares compounds with TRPC6 inhibitor; 31% of 920 active;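 active = membrane potential signal moving either way by over 3 SD of the maximum-effect control, in both duplicate plates, meaning non-specific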
# HEK293 MPD ctr-1 – counter-screen for TRPC6 inhibitors: effect in parental HEK293 cells. shares compounds with TRPC6 inhibitor. parental HEK293 membrane potential dye fluorescence. membrane potential signal change, % at 10 µM. 60% of 920 active. AID 2780;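 active = membrane potential signal shifting up or down by more than 3 SD of buffer-only wells, on both duplicate plates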
# HEK293 MPD ctr-2 – parental HEK293 nonspecific activity of TRPC6 modulators | shares compounds with TRPC6 inhibitor | membrane potential dye fluorescence | membrane potential signal change, % at 10 µM | 51% of 2,400 active | AID 488924;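 active = membrane potential signal moves up or down beyond 5 SD from buffer-only wells, on both duplicate plates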
# HEK293 MPD ctr 2-2 – second check of TRPC6 modulator effects in parental HEK293 cells; shares compounds with TRPC6 inhibitor; inhibition, % at 10 µM; 14% of 2,400 active; membrane potential dye fluorescence; after compound, maximal acetylcholine stimulation; AID 488926;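 active = membrane potential signal drops by more than 5 SD from the mean control signal, in both duplicate plates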;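 note: plate controls were acetylcholine ECmax control wells for no effect and buffer only wells for full effect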
# TRPC4 ctr mod – tests whether TRPC6 modulators also affect mouse TRPC4 | shares compounds with TRPC6 inhibitor | HEK293 TRPC4/mu-opioid, membrane potential fluorescence | percent change from control (negative = decrease, positive = increase), % at 10 µM | 69% of 2,400 active;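 active = membrane potential signal moved up or down beyond 5 SD of buffer control wells, in both duplicate plates, actives on both sides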;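 note: plate controls were assay buffer wells for no effect and DAMGO maximal-effect wells for full effect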
# TRPC4/MOR inh 2 – second selectivity test of TRPC6 modulators against mouse TRPC4. shares compounds with TRPC6 inhibitor. HEK293 TRPC4/mu-opioid, membrane potential dye fluorescence; stimulated with maximal-effect DAMGO. inhibition, % at 10 µM. 55% of 2,400 active. AID 488928;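 active = drop in membrane potential signal beyond 5 SD of the control wells in both duplicate plates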;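 note: TRPC4 counter screen for TRPC6 hits run under conditions tuned for TRPC6 not TRPC4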
# TRPC6 inh conf – mouse TRPC6 inhibitor confirmation; shares compounds with TRPC6 inhibitor; HEK293-TRPC6, membrane potential dye, ACh-evoked depolarization; inhibition, % at 10 µM; 43% of 3,300 active;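 active = fluorescence ratio falls more than 5 SD below the full-stimulation control mean, in both duplicate runs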;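 note: integrated fluorescence ratio of peak minus minimum over baseline after agonist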
# TRPC6 act conf – mouse TRPC6 activator confirmation; HEK293-TRPC6 membrane potential dye fluorescence, FDSS; activation, % at 10 µM; 11% of 2,800 active; AID 488961; shares compounds with TRPC6 inhibitor;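 active = ratio signal rise beyond 5 SD above unstimulated control wells' mean, seen in both duplicate runs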;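 note: plate controls were buffer EC0 wells for no effect and acetylcholine ECmax response for full effect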
# An asterisk follows results filed as active; i = inactive; . = no result given.
SMILES,TRPC6 inhibitor,TRPC4 agonist,TRPC4 inh,TRPC6 activator,TRPC4 potent,HEK293 MPD ctr-2,HEK293 MPD ctr 2-2,TRPC4 ctr mod,TRPC4/MOR inh 2,TRPC6 inh conf,TRPC6 act conf,others
CN1CCN(C2Cc3cc(F)ccc3Sc3ccc(Cl)cc32)CC1 (stereo not given),-5.3*,i,i,i,i,i,i,21%*,47%*,48%*,.,
CCN(CC)CCOC(=O)C1(c2ccccc2)CCCC1,-9.2*,i,i,i,i,.,.,.,.,74%*,.,TRPC4 spec 2=i;TRPC4 spec=16%*;HEK293 MPD ctr 2-1=-2.5%*;HEK293 MPD ctr-1=15%*
COc1ccc(CNC(=O)CN2CCC(NC(=O)c3ccc(OC)cc3)CC2)cc1,i,i,i,i,i,.,.,.,.,.,.,
CCOC(=O)c1cc2c(=O)n3ccccc3nc2n(CCCOC)c1=NC(=O)c1cccnc1,i,i,i,i,i,.,.,.,.,.,.,
CC(=O)N(Cc1ccc(F)cc1)C1=C(NCCc2ccccc2)C(=O)c2ccccc2C1=O,-11*,i,i,i,i,.,.,.,.,i,i,TRPC4 spec 2=i;TRPC4 spec=-11%*;HEK293 MPD ctr 2-1=i;HEK293 MPD ctr-1=-182%*
Cc1cc(C)cc(N(CC(=O)Nc2ccc(C(F)(F)F)cc2)S(=O)(=O)c2c(C)[nH]c(=O)[nH]c2=O)c1,i,i,i,i,i,.,.,.,.,.,.,
O=C(C1CCCN(S(=O)(=O)c2cc(Cl)ccc2Cl)C1)N1CCCC1 (stereo not given),i,i,i,i,i,.,.,.,.,.,.,
CCN(CC(=O)Nc1ccc(NC(C)=O)cc1)C(=O)c1cccc(S(=O)(=O)N2c3ccccc3CC2C)c1 (stereo not given),i,i,i,i,i,.,.,.,.,.,.,
C/C(=N\Nc1nc2ccccc2[nH]1)c1ccc(N2CCOCC2)cc1,-5.8*,i,i,i,i,i,i,-14%*,i,i,i,
O=C(CN1CCN(Cc2ccccc2)CC1)Nc1ccc([N+](=O)[O-])cc1C(=O)Nc1ccccc1F,-5.1*,i,i,i,i,i,i,i,70%*,38%*,i,
COC(=O)c1[nH]c2ccc(Br)cc2c1NC(=O)CN1CCN(C2CCCCC2)CC1,-17*,i,i,i,i,.,.,.,.,94%*,i,TRPC4 spec 2=30%*;TRPC4 spec=-24%*;HEK293 MPD ctr 2-1=20%*;HEK293 MPD ctr-1=-268%*
CCC(C)N(CCNC(=O)CC1Oc2ccccc2NC1=O)C1CCCCC1 (stereo not given),-8*,i,i,i,i,.,.,.,.,60%*,.,TRPC4 spec 2=i;TRPC4 spec=19%*;HEK293 MPD ctr 2-1=i;HEK293 MPD ctr-1=11%*
CN(Cc1ccc(F)cc1)S(=O)(=O)c1nnc(NC(=O)c2ccccc2Br)s1,i,i,-6*,17*,i,i,i,17%*,62%*,i,i,
CCN(CC)S(=O)(=O)c1ccc(NN=C2CCN(C)CC2)c([N+](=O)[O-])c1,-7.2*,i,i,i,i,-83%*,i,-20%*,39%*,i,i,
Cn1c2ccccc2c(=O)c2cc(C#CC3(O)CCCCC3)ccc21,i,i,i,i,i,.,.,.,.,.,.,
CC(C)(C)NCc1cc(Cl)ccc1OCc1ccccc1F,-8.1*,i,i,18*,i,488%*,i,106%*,84%*,100%*,152%*,
O=C(NCc1ccccn1)C(F)(F)C(F)(F)C(=O)NCc1ccccn1,i,i,i,i,i,.,.,.,.,.,.,
COc1ccccc1CNC(=O)C1CC2Cn3c(nc4cc(C)c(C)cc43)C2N1C (stereo not given),i,i,i,i,i,.,.,.,.,.,.,
COc1ccc(CN2CCNC(=O)C2CC(=O)NCC2CCOCC2)c(F)c1 (stereo not given),i,i,i,i,i,.,.,.,.,.,.,
Cn1c(=O)c(C#N)c(-c2ccc(F)cc2)c2cc(C(=O)c3cc(Cl)cc(Cl)c3O)cnc21,-9.4*,i,i,i,i,.,.,.,.,76%*,i,TRPC4 spec 2=44%*;TRPC4 spec=-13%*;HEK293 MPD ctr 2-1=i;HEK293 MPD ctr-1=-158%*
Cc1ccc(CN2CCSc3ccc(C(=O)NCCCN4CCOCC4)cc32)cc1,i,i,i,i,i,.,.,.,.,.,.,
CN1CCc2c(c3ccccc3n2Cc2ccccc2)C1,-5.4*,i,i,i,i,141%*,i,18%*,64%*,i,.,
Cc1cc(C)n(C(=O)CNC(=O)c2cccc(Cl)c2)n1,i,i,i,i,i,.,.,.,.,.,.,
C#CCOCCOCCOCCNc1nc(N2CCN(C(=O)[C@H]([C@@H](C)CC)n3cc([C@@H](N)Cc4ccc(O)cc4)nn3)CC2)nc(N2CCN(C(=O)[C@H]([C@@H](C)CC)n3cc([C@@H](N)Cc4ccc(O)cc4)nn3)CC2)n1,-6*,i,i,i,i,-102%*,i,-28%*,i,i,i,
CN1CCc2c(sc3c2C(=O)NC(/C=C\c2ccccc2)N3)C1 (stereo not given),-5.7*,i,i,i,i,i,i,-14%*,63%*,58%*,i,
CCc1ccc2c(c1)[C@]1(C(=O)N2)[C@@H]2C(=O)N(Cc3ccccc3)C(=O)[C@@H]2[C@@H]2CCCN21,i,i,i,i,i,.,.,.,.,.,.,
OCCN1CCN(c2ncnc3sc(-c4ccccc4)cc23)CC1,-6.2*,i,i,i,i,i,i,-9.5%*,36%*,i,i,
N=c1c2c3c(sc2ncn1CCCO)CCCC3,i,i,i,i,i,.,.,.,.,.,.,
NS(=O)(=O)c1ccc(CCNS(=O)(=O)c2cccc(C(=O)O)c2)cc1,i,i,i,i,i,.,.,.,.,.,.,

# Bioassay records deposited in PubChem by Johns Hopkins Ion Channel Center.
